This note sets out measurements from ChEMBL document CHEMBL4431333, “Synthesis, Antibacterial, and Anticancer Evaluation of Novel Spiramycin-Like Conjugates Containing C(5) Triazole Arm” (J Med Chem, 2016).

≈ marks a conversion by molar mass, not a printed value. Calls of active or inactive are those of the source. The rule behind the calls is not given here. Bounds are passed on as bounds.

The nature of data set [1]: Solubility of compound in water. The class given is physicochemical.
Another data set relates to Bacillus spizizenii. Put plainly: Antibacterial activity against Bacillus subtilis ATCC 6633 after 18 hrs by serial microdilution method. The data set is classed as functional.
The test system of a further data set is Micrococcus luteus. In words: Antibacterial activity against Micrococcus luteus ATCC 10240 after 18 hrs by serial microdilution method. The class given is functional. In general terms: Dilution methods test growth across graded concentrations, often in twofold steps.
Data set [2] deals with Staphylococcus aureus. Put plainly: Antibacterial activity against methicillin-resistant Staphylococcus aureus isolate 1 after 18 hrs by serial microdilution method. The class given is functional. The essentials:
(§1)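 Clinical MRSA isolates, confirmed by cefoxitin 30 μg disc diffusion (EUCAST) and PCR for mecA. MIC by EUCAST broth microdilution in Mueller–Hinton II broth. Compounds dissolved in DMSO and diluted in broth, tested at 0.064–64 μg mL−1. Final inoculum approximately 5 × 10^5 CFU mL−1. Read after 18 h at 35 ± 2 °C.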

In data set [3] the test system is Staphylococcus aureus. Put plainly: Antibacterial activity against methicillin-resistant Staphylococcus aureus isolate 2 after 18 hrs by serial microdilution method. The class given is functional. The method, boiled down: as §1
Data set [4] deals with Staphylococcus epidermidis. In words: Antibacterial activity against Staphylococcus epidermidis ATCC 12228 after 18 hrs by serial microdilution method. The class given is functional.
The test system of data set [5] is Staphylococcus epidermidis. Put plainly: Antibacterial activity against Staphylococcus epidermidis ATCC 49134 after 18 hrs by serial microdilution method. The class given is functional.
The test system of another data set is Streptococcus pneumoniae. In words: Antibacterial activity against Streptococcus pneumoniae ATCC 49619 after 18 hrs by serial microdilution method. The class given is functional.
For data set [6], the species on record is Homo sapiens. Put plainly: (§2) Selectivity index, ratio of IC50 for HDF to IC50 for human HeLa cells.
Data set [7] is filed under the species Homo sapiens. In words: (§3) Selectivity index, ratio of IC50 for HDF to IC50 for human KB cells.
For data set [8], the species on record is Homo sapiens. In words: (§4) Selectivity index, ratio of IC50 for HDF to IC50 for human MCF7 cells.
Data set [9] is filed under the species Homo sapiens. Put plainly: (§5) Selectivity index, ratio of IC50 for HDF to IC50 for human HepG2 cells.
Data set [10] in a line: Octanol-water partition coefficient, log P of compound after 1 hr by UV-visible spectrophotometric analysis. The class given is physicochemical.
A further data set has as its system HeLa. Put plainly: Cytotoxicity against human HeLa cells assessed as reduction in cell survival after 72 hrs by sulforhodamine B assay. The data set is classed as functional, cell-based. On the technique in general: In SRB staining, fixed cells bind dye roughly in proportion to their protein.
For the next data set, the system named is KB. Put plainly: Cytotoxicity against human KB cells assessed as reduction in cell survival after 72 hrs by sulforhodamine B assay. The class given is functional, cell-based.
The subject of a further data set is MCF7. Put plainly: Cytotoxicity against human MCF7 cells assessed as reduction in cell survival after 72 hrs by sulforhodamine B assay. The class given is functional, cell-based.
Another data set relates to HepG2. In words: Cytotoxicity against human HepG2 cells assessed as reduction in cell survival after 72 hrs by sulforhodamine B assay. The data set is classed as functional, cell-based.
A further data set relates to NHDF. In words: Cytotoxicity against HDF assessed as reduction in cell survival after 72 hrs by sulforhodamine B assay. The data set is classed as cell-based, Homo sapiens.
A short description of data set [11]: as §2.
Data set [12] is described as follows: as §3.
Data set [13] in a line: as §4.
A short description of data set [14]: as §5.

As usually defined, the solubility is the concentration that dissolves in the medium under given conditions. Consider `CO/C1=C\CC(=O)O[C@H](C)C/C=C/C=C/[C@H](O[C@H]2CC[C@H](N(C)C)[C@@H](C)O2)[C@H](C)C[C@@H]2C[C@H](OCc3cn(Cc4ccccc4)nn3)O[C@@H]12`, for which the solubility result in [1] (buffer) is given as “Insoluble”.

For `CO/C1=C\CC(=O)O[C@H](C)C/C=C/C=C/[C@H](O[C@H]2CC[C@H](N(C)C)[C@@H](C)O2)[C@H](C)C[C@@H]2C[C@H](OCc3cn([C@H]4C[C@H](n5cc(C)c(=O)[nH]c5=O)O[C@@H]4CO)nn3)O[C@@H]12`, the solubility result in data set [1] (buffer) is given as “Insoluble”.

The term MIC denotes the lowest concentration found to suppress growth. Consider `CO/C1=C\CC(=O)O[C@H](C)C/C=C/C=C/[C@H](O[C@H]2CC[C@H](N(C)C)[C@@H](C)O2)[C@H](C)C[C@@H]2C[C@H](OCc3cn([C@H]4O[C@@H](CO)[C@H](O)[C@@H](O)[C@@H]4O)nn3)O[C@@H]12`, for which the minimum inhibitory concentration (MIC) is 85.2 µM (≈ 64 µg/mL) in the data set on Bacillus spizizenii (ATCC 6633, 18 h); 85.2 µM (≈ 64 µg/mL) against Micrococcus luteus (ATCC 10240, 18 h); more than 85.2 µM with Staphylococcus aureus [2] (isolate 1, 18 h); more than 85.2 µM against Staphylococcus aureus [3] (isolate 2, 18 h); 85.2 µM (≈ 64 µg/mL) in [4] (ATCC 12228, 18 h); 85.2 µM (≈ 64 µg/mL) in [5] (ATCC 49134, 18 h). In the data set with Streptococcus pneumoniae (ATCC 49619, 18 h), this compound had an MIC of 10.7 µM (≈ 8 µg/mL).

Take SPIRAMYCIN [listing 1 of 2 here]: the MIC against Bacillus spizizenii worked out at 0.59 µM; with Micrococcus luteus, 0.3 µM; against Staphylococcus aureus [2], 9.49 µM; against Staphylococcus aureus [3] it was 4.74 µM; in data set [4] it was 2.37 µM; in data set [5], 2.37 µM. The same compound yielded an MIC against Streptococcus pneumoniae of 0.3 µM. The Ratio IC50 in the data set listed under Homo sapiens [6] is 0.9; in the data set listed under Homo sapiens [7], 0.9; in the data set listed under Homo sapiens [8], 0.94; in the data set listed under Homo sapiens [9], 1.02.

The logP is the decadic logarithm of the partition coefficient of the neutral form, usually between octanol and water. Read a low logP as lower lipophilicity. What is called IC50 is the concentration needed to halve the response being measured. For the compound `COC1=C\[C@@H](CC=O)C[C@@H](C)[C@@H](O[C@H]2CC[C@H](N(C)C)[C@@H](C)O2)/C=C/C=C/C[C@@H](C)OC(=O)\C=C\1`, the MIC in the data set with Bacillus spizizenii (ATCC 6633, 18 h) was 16.3 µM (≈ 8 µg/mL); against Micrococcus luteus (ATCC 10240, 18 h), 8.17 µM (≈ 4 µg/mL); with Staphylococcus aureus [2] (isolate 1, 18 h) it was 32.7 µM (≈ 16 µg/mL); against Staphylococcus aureus [3] (isolate 2, 18 h), 32.7 µM (≈ 16 µg/mL); in [4] (ATCC 12228, 18 h) it was 16.3 µM (≈ 8 µg/mL); in data set [5] (ATCC 49134, 18 h), 16.3 µM (≈ 8 µg/mL). In the data set on Streptococcus pneumoniae (ATCC 49619, 18 h), this compound yielded an MIC of 4.08 µM (≈ 2 µg/mL). This compound showed a logP at 1 h in data set [10] of 0.74. For the same compound, the IC50 in the data set on HeLa (Homo sapiens, HeLa, 72 h) turned out to be 127 µM; in the data set with KB (Homo sapiens, KB, 72 h), 133 µM; in the data set with MCF7 (Homo sapiens, MCF7, 72 h), 131 µM; in the data set on HepG2 (Homo sapiens, HepG2, 72 h), 135 µM; in the data set on NHDF (Homo sapiens, NHDF, 72 h) it was 139 µM. Besides, the “Ratio IC50” value in data set [11] turned out to be 1.1; in data set [12] it was 1.05; in data set [13], 1.07; in data set [14], 1.03. The solubility in data set [1] (water, read-out: solubility) was 700 µg/mL (≈ 1430 µM).

Regarding `O=c1[nH]c(=O)n([C@H]2C[C@H](O)[C@@H](CO)O2)cc1F` [FLOXURIDINE], the “Ratio IC50” value in data set [12] turned out to be 1.5.

Take `CO/C1=C\CC(=O)O[C@H](C)C/C=C/C=C/[C@H](O[C@H]2CC[C@H](N(C)C)[C@@H](C)O2)[C@H](C)C[C@@H]2C[C@H](OCc3cn(C4CCCCCC4)nn3)O[C@@H]12`: the solubility result in data set [1] (buffer) is “Insoluble”.

In the case of `CO/C1=C\CC(=O)O[C@H](C)C/C=C/C=C/[C@H](O[C@H]2CC[C@H](N(C)C)[C@@H](C)O2)[C@H](C)C[C@@H]2C[C@H](OCc3cn(CC4CCOCC4)nn3)O[C@@H]12`, the result (with Bacillus spizizenii; with Micrococcus luteus; with Staphylococcus aureus [2]; with Staphylococcus aureus [3]; in [4]; in data set [5]) was inactive. The result with Streptococcus pneumoniae was inactive. Besides, the solubility entry in [1] (buffer) is given as “Insoluble”.

On to `CO/C1=C\CC(=O)O[C@H](C)C/C=C/C=C/[C@H](O[C@H]2CC[C@H](N(C)C)[C@@H](C)O2)[C@H](C)C[C@@H]2C[C@H](OCc3cn(C4CCCCC4)nn3)O[C@@H]12`, for which the solubility entry in data set [1] (buffer) is reported as “Insoluble”.

On to `C#CCO[C@H]1C[C@H]2C[C@@H](C)[C@@H](O[C@H]3CC[C@H](N(C)C)[C@@H](C)O3)/C=C/C=C/C[C@@H](C)OC(=O)C/C=C(\OC)[C@@H]2O1`, for which the result (in the data set with Bacillus spizizenii; in the data set with Micrococcus luteus; in the data set on Staphylococcus aureus [2]; in the data set on Staphylococcus aureus [3]; in data set [4]; in data set [5]) was inactive. For the same compound, in the data set on Streptococcus pneumoniae, the result was inactive. Further, in data set [1] (buffer), the solubility entry is “Insoluble”.

As for `CO/C1=C\CC(=O)O[C@H](C)C/C=C/C=C/[C@H](O[C@H]2CC[C@H](N(C)C)[C@@H](C)O2)[C@H](C)C[C@@H]2C[C@H](OCc3cn([C@H]4O[C@@H](CO)[C@@H](O)[C@@H](O)[C@@H]4O)nn3)O[C@@H]12`, the minimum inhibitory concentration (MIC) in the data set with Bacillus spizizenii (ATCC 6633, 18 h) is 85.2 µM (≈ 64 µg/mL); in the data set on Micrococcus luteus (ATCC 10240, 18 h), 85.2 µM (≈ 64 µg/mL); against Staphylococcus aureus [2] (isolate 1, 18 h), more than 85.2 µM; in the data set on Staphylococcus aureus [3] (isolate 2, 18 h), more than 85.2 µM; in data set [4] (ATCC 12228, 18 h) it was more than 85.2 µM; in [5] (ATCC 49134, 18 h), more than 85.2 µM. In addition, the MIC with Streptococcus pneumoniae (ATCC 49619, 18 h) is 10.7 µM (≈ 8 µg/mL).

For the compound `Nc1ccn([C@@H]2O[C@H](CO)[C@@H](O)[C@@H]2O)c(=O)n1` [CYTARABINE], the “Ratio IC50” value in [12] worked out at 1.23.

For `CO/C1=C\CC(=O)O[C@H](C)C/C=C/C=C/[C@H](O[C@H]2CC[C@H](N(C)C)[C@@H](C)O2)[C@H](C)C[C@@H]2C[C@H](OCc3cn(CC4CCCCC4)nn3)O[C@@H]12`, the solubility result in [1] (buffer) was “Insoluble”.

`C=CCO[C@H]1C[C@H]2C[C@@H](C)[C@@H](O[C@H]3CC[C@H](N(C)C)[C@@H](C)O3)/C=C/C=C/C[C@@H](C)OC(=O)C/C=C(\OC)[C@@H]2O1`: the result (in the data set with Bacillus spizizenii; in the data set with Micrococcus luteus; in the data set with Staphylococcus aureus [2]; in data set [4]; with Streptococcus pneumoniae) was inactive. Further, the solubility entry in data set [1] (buffer) is “Insoluble”.

SPIRAMYCIN [listing 2 of 2 here]: the logP in data set [10] (1 h) was determined as 0.58. Moreover, the IC50 in the data set on HeLa (hela) was determined as 34.4 µM; in the data set on KB (kb), 31.3 µM; with MCF7 (mcf7) it was 33.1 µM; in the data set on HepG2 (hepg2) it was 30.5 µM; with NHDF (nhdf) it was 31.1 µM. This compound gave a solubility in data set [1] (buffer) of 4500 µg/mL.

As to `Cc1cn([C@H]2C[C@H](N=[N+]=[N-])[C@@H](CO)O2)c(=O)[nH]c1=O` [ZIDOVUDINE], in the data set with MCF7 (Homo sapiens, MCF7, 72 h), the IC50 came to 7.67 µM. The “Ratio IC50” value in [11] is listed as 1.34; in data set [12], 1.48; in data set [13] it was 1.88.

Turning to `O=c1[nH]cc(F)c(=O)[nH]1` [FLUOROURACIL], the IC50 with NHDF (Homo sapiens, NHDF, 72 h) was found to be 7.02 µM. The “Ratio IC50” value in data set [12] amounted to 1.45.

Take `CO/C1=C\CC(=O)O[C@H](C)C/C=C/C=C/[C@H](O[C@H]2CC[C@H](N(C)C)[C@@H](C)O2)[C@H](C)C[C@@H]2C[C@H](OCc3ccc(F)cc3)O[C@@H]12`: the outcome (with Bacillus spizizenii; in the data set on Micrococcus luteus; with Staphylococcus aureus [2]; in [4]; with Streptococcus pneumoniae) was inactive. Besides, in data set [1] (buffer), the solubility result is recorded as “Insoluble”.
